IC50 data for 13 compounds are collected here from ChEMBL document CHEMBL1145210, “Novel cyano- and N-isopropylamidino-substituted derivatives of benzo[b]thiophene-2-carboxanilides and benzo[b]thieno[2,3-c]quinolones: synthesis, photochemical synthesis, crystal structure determination, and antitumor evaluation. 2” (J Med Chem, 2005).

The subject of assay [1] is MCF7. Description: In vitro Inhibition on growth of human MCF 7 breast carcinoma cell line. It is filed as functional, cell-based. An outline of the steps:
(§1)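 Monolayer cultures in DMEM with 10% FBS, 2 mM L-glutamine, penicillin/streptomycin, 37 °C, 5% CO2. Cells plated on day 0 at densities set by doubling time (1 × 10⁴/mL HeLa, Hep-2, MiaPaCa-2, SW 620; 2 × 10⁴/mL MCF-7; 3 × 10⁴/mL WI 38). Compound added at five 10-fold dilutions (10^-8 to 10^-4 mol/L) for 72 h. MTT read at 570 nm, converted to percentage growth versus time-zero and untreated controls. Quadruplicate points, three experiments. IC50 by linear regression.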

For assay [2], the system named is SW-620. Kind of assay: In vitro Inhibition on growth of human SW 620 colon carcinoma cell line. It is filed as functional, cell-based. In outline:
as §1

Assay [3] relates to HeLa. Kind of assay: In vitro Inhibition on growth of human HeLa cervical carcinoma cell line. It is filed as functional, cell-based. In outline:
as §1

Assay [4] is described as follows: In vitro Inhibition on growth of human WI 38 diploid fibroblast cell line. It is filed as functional, cell-based. An outline of the steps:
as §1

Assay [5] in a line: In vitro Inhibition on growth of human Hep 2 laryngeal carcinoma cell line. In kind it is functional. An outline of the steps: as §1
In assay [6] the test system is MIA PaCa-2. Kind of assay: In vitro Inhibition on growth of human MiaPaCa-2 pancreatic carcinoma cell line. In kind it is functional, cell-based. In outline: as §1

Consider `COC(=O)c1ccc(NC(=O)c2sc3cc(C(=N)NC(C)C)ccc3c2Cl)cc1`, for which the IC50 – broadly, the concentration that inhibits the measured activity by half – is 2.36 µM in assay [1]; 3.6 µM in assay [2]; 5.65 µM in assay [3]; 6.9 µM in assay [4]; 8.16 µM in assay [5]; 7.1 µM in assay [6].
Take `COc1ccc2c(Cl)c(C(=O)Nc3ccc(C(=N)NC(C)C)cc3)sc2c1`: the IC50 in assay [1] was determined as 3.7 µM; in assay [2] it was 3.86 µM; in assay [3], 2.7 µM; in assay [4] it was 4.01 µM; in assay [5], 2.55 µM; in assay [6], 4.67 µM.
In the case of `CC(C)/N=C(/N)c1ccc2nc(O)c3sc4cc(Br)ccc4c3c2c1`, the IC50 in assay [1] turned out to be 5.78 µM; in assay [2], 6.84 µM; in assay [3], 1.7 µM; in assay [4] it was 19 µM; in assay [5] it was 6.95 µM; in assay [6], 3.71 µM.
Take `CC(C)/N=C(/N)c1ccc(NC(=O)c2sc3cc(Br)ccc3c2Cl)cc1`: the IC50 in assay [1] was found to be 2.54 µM; in assay [2], 3.93 µM; in assay [3], 2.15 µM; in assay [4] it was 2.99 µM; in assay [5] it was 2.37 µM; in assay [6], 3.51 µM.
Turning to `N#Cc1ccc2c(Cl)c(C(=O)Nc3ccc(Br)cc3)sc2c1`, the IC50 is above 100 µM in assay [1]; above 100 µM in assay [2]; above 100 µM in assay [3]; 5.99 µM in assay [4]; above 100 µM in assay [5]; above 100 µM in assay [6].
Regarding `CC(C)/N=C(/N)c1ccc(NC(=O)c2sc3ccccc3c2Cl)cc1`, the IC50 in assay [1] is 1.97 µM; in assay [2], 27.8 µM; in assay [3], 12.9 µM; in assay [4], 36.4 µM; in assay [5] it was 15.3 µM; in assay [6], 6.99 µM.
As to `CC(C)/N=C(/N)c1ccc2c(c1)sc1c(O)nc3ccc(/C(N)=N\C(C)C)cc3c12`, the IC50 was 78.5 µM in assay [1]; at least 100 µM in assay [2]; 31.6 µM in assay [3]; at least 100 µM in assay [4]; above 100 µM in assay [5]; 86.9 µM in assay [6].
With `CC(C)/N=C(/N)c1ccc2c(Cl)c(C(=O)Nc3ccc(Br)cc3)sc2c1`, the IC50 was 2.62 µM in assay [1]; 4.18 µM in assay [2]; 3.05 µM in assay [3]; 3.64 µM in assay [4]; 3.14 µM in assay [5]; 2.54 µM in assay [6].
Turning to `Cc1ccc(NC(=O)c2sc3cc(C#N)ccc3c2Cl)cc1`, the IC50 is above 100 µM in assay [1]; above 100 µM in assay [2]; above 100 µM in assay [3]; 0.75 µM in assay [4]; above 100 µM in assay [5]; above 100 µM in assay [6].
For `Cc1ccc(NC(=O)c2sc3cc(/C(N)=N\C(C)C)ccc3c2Cl)cc1`, the IC50 worked out at 7.26 µM in assay [1]; 3.54 µM in assay [2]; 2.35 µM in assay [3]; 2.03 µM in assay [4]; 2.96 µM in assay [5]; 5.11 µM in assay [6].
For `COC(=O)c1ccc2c(Cl)c(C(=O)Nc3ccc(C(=N)NC(C)C)cc3)sc2c1`, the IC50 is 1.23 µM in assay [1]; 3.67 µM in assay [2]; 2.24 µM in assay [3]; 2.85 µM in assay [4]; 5.37 µM in assay [5]; 3.49 µM in assay [6].
Turning to `CC(C)/N=C(/N)c1ccc(NC(=O)c2sc3cc(C#N)ccc3c2Cl)cc1`, the IC50 in assay [1] was 23.9 µM; in assay [2] it was 8.02 µM; in assay [3], 22.2 µM; in assay [4], 25.1 µM; in assay [5], 21 µM; in assay [6], 8.72 µM.
As for `COc1ccc(NC(=O)c2sc3cc(C#N)ccc3c2Cl)cc1`, the IC50 in assay [1] was 17.6 µM; in assay [2], above 100 µM; in assay [3], 40.4 µM; in assay [4], 23.4 µM; in assay [5], 48.4 µM; in assay [6], 90.9 µM.
